Data published in ChEMBL document CHEMBL2176922, “Benzofuroxane derivatives as multi-effective agents for the treatment of cardiovascular diabetic complications. Synthesis, functional evaluation, and molecular modeling studies” (J Med Chem, 2012).
Active and inactive are the calls of the source. The rule behind the calls is not given here.

Tests used:
Liver = assay: Induction of NO generation in Sprague-Dawley albino rat liver homogenate at 10^-4 M after 1 hr by Griess reaction; type: functional, tissue-based
Outline: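 Rat liver rinsed in ice-cold sucrose buffer (100 mM K2HPO4, 1 mM EDTA, 1.15% KCl, 0.25 M sucrose, 0.1% EtOH, pH 7.4), homogenized 1/6 w/v, gauze-filtered, spun 600g 10 min at 0 °C to remove nuclei. Incubated with compound 1 h at 37 °C; nitrite measured by Griess reaction at 543 nm, given as % NO2− (mol/mol) relative to compound added. At least two determinations in triplicate.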

[1] = biological target: Aldo-keto reductase family 1 member B1 (Rattus norvegicus, UniProt P07943); assay: Inhibition of Sprague-Dawley albino rat lens ALR2 by spectrophotometry; type: tissue-based, Lens of camera-type eye
Brain = assay: Antioxidant activity in Sprague-Dawley albino rat brain homogenate assessed as inhibition of hydroxyl radical dependent lipoperoxidation measuring malondialdehyde production at 100 uM after 30 mins by TBARS assay; type: functional, tissue-based
Outline: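 Rat brain homogenized 10% (w/v) in phosphate buffer pH 7.4; 100 μL homogenate with 20 μM FeCl3 and 100 μM ascorbic acid (final), test compound at 100 μM final, 1 mL, 30 min at 37 °C. TBA/HCl added, boiled 10 min, n-butanol extraction, A532; TBARS as nmol MDA per 10 mg wet tissue vs tetramethoxypropane standard curve. At least two determinations in triplicate.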

Rattus norvegicus = species on record: Rattus norvegicus; assay: Inhibition of Aldehyde reductase in Sprague-Dawley albino rat at 100 uM
Outline: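 Rat kidney ALR1 at 37 °C with 20 mM sodium D-glucuronate and 0.12 mM NADPH (stock levels), dialyzed enzyme, 0.1 M sodium phosphate pH 7.2; rate calibrated to 0.015 absorbance unit/min. NADPH oxidation followed at 340 nm; blank without substrate. Percent inhibition at 100 μM.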

[2] = biological target: Aldo-keto reductase family 1 member B1 (Rattus norvegicus) (UniProt P07943); assay: Ratio of KM07100 IC50 to compound IC50 for Sprague-Dawley albino rat lens ALR2; type: tissue-based; details: Lens of camera-type eye

Row | IC50 [1] [nM] | inhibition (Rattus norvegicus) | Ratio IC50 [2] | Compound | Activity (Liver) | inhibition (Brain)
1 | 1940 | 14% |  | [O-][n+]1onc2cc(OCc3ccc(C(F)(F)F)cc3)ccc21 | 2% | Active
2 | 1410 | inactive |  | [O-][n+]1onc2cc(OCc3ccc(Br)cc3F)ccc21 | inactive | Active
3 | 460 | 5% |  | O=[N+]([O-])c1cccc(COc2ccc3c(c2)no[n+]3[O-])c1 | 2% | Active
4 | 5900 | 11% |  | [O-][n+]1onc2cc(OCCc3ccccc3)ccc21 | 2% | Active
5 | 990 | 26% | 36 | [O-][n+]1onc2cc(OCc3ccccc3)ccc21 | 2% | 50%
6 |  | 20% |  | O=S(=O)(Oc1ccc2nonc2c1)c1ccc(Cl)s1 |  | 
7 | 820 | inactive |  | [O-][n+]1onc2cc(OCc3ccc(F)cc3)ccc21 | inactive | Active
8 | 420 | 38% |  | [O-][n+]1onc2cc(OCc3nc4ccccc4s3)ccc21 | inactive | Active
9 | 4520 | inactive |  | COc1ccc(COc2ccc3c(c2)no[n+]3[O-])cc1 | 2% | Active
10 |  |  |  | Cc1c(C)c2c(c(C)c1O)CC[C@@](C)(CCC[C@H](C)CCC[C@H](C)CCCC(C)C)O2 |  | Active
11 | 920 | 19% |  | [O-][n+]1onc2cc(OCc3ccc(Cl)cc3)ccc21 | 2% | Active
12 | 830 | 24% |  | Cc1ccc(COc2ccc3c(c2)no[n+]3[O-])cc1 | 2% | Active
13 | 7360 | 19% |  | [O-][n+]1onc2cc(OCc3ccc(Br)cc3)ccc21 | 2% | Active
14 | 1430 | 35% |  | [O-][n+]1onc2cc(OCc3ccc4ccccc4c3)ccc21 | 2% | Active
